Screens deposited in PubChem BioAssay by Broad Institute.
Cneo AK release = Cryptococcus neoformans lysis via adenylate kinase release. C. neoformans lysis, adenylate kinase release luminescence, 4 h; normalised: neutral wells 0, clomiphene wells 100. lysis activity, % at 15 µM. hit rate 0.2% among 360,000;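 active = mean lysis activity across replicates of at least 80%, whatever share of replicates individually reach that level; inactive = mean lysis activity below 80%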
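Test system: log-phase Cryptococcus neoformans yeast cells; Quantity: yeast cell density of 5 × 10^6 cells/mL; Buffer or medium: YPD; Doses: single compound concentration per well; Timing: 4 h at 37 °C static, read 1 h later; Measured by: AK luminescence; Read-out basis: lysis from increased AK signal; Control set: Clomiphene as positive control.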
CDK5 inh = blocks human CDK5/p35 kinase activity; Q00535+Q15078; Recombinant CDK5/p35, ADP-Glo luminescence, 60 min; inhibition, % at 10 µM; hit rate 0.01% among 330,000; AID 488839;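 active = highest replicate inhibition of at least 50% and at least 75% of replicates reaching 50%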
Target sequence (Q00535 whole entry, looked up): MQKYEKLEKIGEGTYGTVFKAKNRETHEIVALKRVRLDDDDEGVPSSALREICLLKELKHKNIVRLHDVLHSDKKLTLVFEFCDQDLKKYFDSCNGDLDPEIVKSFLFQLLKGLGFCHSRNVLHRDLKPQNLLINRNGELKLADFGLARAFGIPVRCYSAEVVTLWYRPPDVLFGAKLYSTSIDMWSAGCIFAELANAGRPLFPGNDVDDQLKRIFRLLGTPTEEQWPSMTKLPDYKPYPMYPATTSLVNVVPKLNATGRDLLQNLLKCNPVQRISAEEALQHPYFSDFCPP
Target sequence (Q15078 whole entry, looked up): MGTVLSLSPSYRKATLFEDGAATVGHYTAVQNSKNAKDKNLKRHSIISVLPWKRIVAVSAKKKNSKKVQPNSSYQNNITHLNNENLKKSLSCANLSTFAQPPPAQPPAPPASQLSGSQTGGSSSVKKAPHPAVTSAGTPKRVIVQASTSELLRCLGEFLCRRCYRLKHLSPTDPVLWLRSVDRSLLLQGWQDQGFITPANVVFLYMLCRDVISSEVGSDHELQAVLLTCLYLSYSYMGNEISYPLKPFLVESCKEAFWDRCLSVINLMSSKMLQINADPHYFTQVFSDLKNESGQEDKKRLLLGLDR
HIV Env fusion = inhibitors of HIV Env-mediated cell fusion. AID 651610. HeLa-JRFL Env/CEM21 cell fusion, luciferase. hit rate 1.1% among 360,000. inhibition, % at 12.3 µM;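 active = mean replicate inhibition score of at least 50 and every replicate individually at or above 50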
dFosB act = enhances mouse delta FosB homodimer DNA binding | P13346 | purified delta FosB, TAMRA-CDK5 oligo fluorescence polarization; percent of positive-control signal above neutral wells | activation, % at 25 µM | hit rate 0.99% among 340,000;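 active = mean activation above about 17%, with every replicate also reaching it, limit read from the data, passing the limit was not always enough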
GSIS activator = GLuc luminescence reporter in INS-1E cells, primary screen for activators of glucose-dependent secretion of insulin; INS-1E GLuc reporter insulin secretion, 2-3 h; hit rate 0.61% among 370,000; activation, % at 16.6 µM; AID 743287;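 active = lowest replicate activation of at least 40%, so every replicate reaches that level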
PAX8 inh HTS = lowers PAX8-driven luciferase in RMG-I cells | RMG-I TPO-luciferase reporter, SteadyGlo, 24 h | AID 652154 | inhibition, % at 12.6 µM | hit rate 1.2% among 360,000;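 active = mean replicate inhibition at least 60% with every replicate also reaching 60%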;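 note: luciferase light reporting Pax8 driven TPO promoter activity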
A number is an active result; – = inactive; ? = inconclusive; · = no result given; [ ] = dose if it differs, or a comment. This is a sample that favours compounds with a hit; in the whole collection about 2.9% have one here.

SMILES	Cneo AK release	CDK5 inh	HIV Env fusion	dFosB act	GSIS activator	PAX8 inh HTS
Oc1ccc(C[C@H]2CNC(=S)N2CC2CCCN2C[C@H](Cc2ccccc2)N2C[C@H](Cc3ccc(O)cc3)N(CC3CCCCC3)C2=S)cc1 (stereo not given in full)	–	·	–	·	–	77
CCCCCCOC(=O)C[N+](C)(C)CCOC1CC2CCC1(C)C2(C)C (stereo not given)	–	–	–	–	·	·
Cc1ccccc1-c1cc(=O)c2ccccc2o1	–	–	–	–	–	–
CCC(=O)N(CC)C[C@@H]1[C@@H](c2ccc(-c3cccnc3)cc2)[C@H](CO)N1C(C)=O	–	·	·	·	–	–
CCOc1ccc(C(=O)Nc2ccc(NC(=O)c3ccccc3)cc2)cc1Br	–	–	?	–	–	–
O=[N+]([O-])c1cc(C(F)(F)F)ccc1NCCCCNS(=O)(=O)c1ccc2ccccc2c1	–	–	62.3	–	·	·
S=C(Nc1cccc(Cl)c1)N(CCCN1CCCC1)Cc1cccn1Cc1ccc(Cl)cc1	–	–	–	–	–	–
COCCNC(=O)C[C@@H]1CC[C@@H]2[C@H](COC[C@H](O)CN2S(=O)(=O)c2ccccc2F)O1	–	·	–	·	–	–
COc1ccc(CCNC(=O)COC(=O)CCC(=O)c2ccc(F)cc2)cc1OC	·	–	–	–	87	–
COc1ccc(C(=O)NCCc2c[nH]c3ccccc23)cc1S(=O)(=O)N1CCCCC1C (stereo not given)	–	–	–	–	–	–
COCC(=O)Nc1ccc2c(c1)OC[C@H](C)N(C(=O)COC)C[C@H](C)[C@H](OC)CN(C)C2=O	–	·	·	·	–	–
C[C@@H]1CN([C@@H](C)CO)C(=O)c2cc(NC(=O)Cc3ccccc3)ccc2O[C@@H](C)CCCCO[C@@H]1CN(C)Cc1ccccc1	–	·	–	·	–	–
CS(=O)(=O)N(Cc1ccc(Cl)cc1)c1ccc(C(=O)NCCC2=CCCCC2)cc1	–	–	85	–	80	·
C[C@@H]1CN([C@H](C)CO)C(=O)c2cc(NS(=O)(=O)c3ccccc3)ccc2O[C@@H]1CN(C)C(=O)Nc1cccc2ccccc12	–	·	–	·	–	–
O=C(C[C@@H]1C[C@@H]2c3cc(NC(=O)C4CCOCC4)ccc3O[C@@H]2[C@H](CO)O1)NCCc1ccccc1	–	·	62.9[16.7 µM]	·	–	–
O=C(c1ccc(Cl)c([N+](=O)[O-])c1)N(Cc1ccco1)C1CCS(=O)(=O)C1 (stereo not given)	–	–	–	–	43.2	–
Cc1ccc2[nH]c3c(=O)n(N)c(C)nc3c2c1	–	–	–	–	–	–
CCCCN(C(=O)c1cc(S(=O)(=O)N2CCOCC2)ccc1N1CCOCC1)c1ccccc1	–	·	–	·	–	–
N#C[C@@H]1[C@H](c2ccccc2-c2ccc(F)cc2)[C@H](CO)N1C(=O)NC1CCCCC1	·	·	·	·	–	–
Cc1cc(NC(=O)c2cc(-c3ccccn3)nc3ccc(Br)cc23)no1	–	–	–	58	–	–
CCCC(=O)NC(c1cccc([N+](=O)[O-])c1)c1ccc2cccnc2c1O (stereo not given)	–	·	92	·	–	78
COc1ccc(S(=O)(=O)Nc2ccc3c(c2)C(=O)N([C@H](C)CO)C[C@@H](C)[C@H](CN(C)C(=O)Nc2cccc4ccccc24)O3)cc1	–	·	·	·	–	·
COCC(=O)N1C[C@H](C)[C@H](OC)CN(C)C(=O)c2cc(NC(=O)C3CCC3)ccc2OC[C@H]1C	–	·	–	·	–	–
C/C(Cl)=C\Cn1c(N2CCCC2)nc2c1c(=O)n(C)c(=O)n2C	–	–	–	–	65	–
C#CCn1c(S(=O)(=O)Cc2ccc(C)cc2)nc(-c2ccccc2)c1-c1ccccc1	–	–	146	–	·	–
SMILES	Cneo AK release	CDK5 inh	HIV Env fusion	dFosB act	GSIS activator	PAX8 inh HTS
CCCOC(=O)C[N+](C)(C)CCOC1CC2CCC1(C)C2(C)C (stereo not given)	·	–	–	–	–	–
CC(C)Nc1nc(NC(C)(C)C)nc(Oc2ccc(=O)n(C)n2)n1	–	–	–	–	41	–
Cc1ccc(S(=O)(=O)N(C)C[C@H]2Oc3cc(C#Cc4ccncc4)ccc3S(=O)(=O)N([C@H](C)CO)C[C@H]2C)cc1	–	·	·	·	–	89
CCC(=O)NC(c1cccc([N+](=O)[O-])c1)c1c(OC(C)=O)ccc2ccccc12 (stereo not given)	–	–	·	–	·	·
COc1ccc(NC(=O)C2CCN(S(=O)(=O)c3ccc4c(c3)CC(C)N4C(C)=O)CC2)cc1OC (stereo not given)	–	–	–	–	–	–
O=C(C(Br)=Cc1ccccc1)c1ccccc1	·	–	–	–	–	86
O=C(c1ccc(Cl)c([N+](=O)[O-])c1)N1CCN(c2ccccn2)CC1	·	–	–	–	–	–
CN(C)CCCN(C(=O)c1ccc2c(c1)CCCC2)c1nc2ccc(F)cc2s1	–	–	·	–	–	·
Cc1cc(C)n(-c2nc3ccccc3nc2N2CCN(S(=O)(=O)c3ccc4ccccc4c3)CC2)n1	–	–	56.2	–	–	·
CC(=O)Nc1cccc(NC(=S)Nc2cccc(Cl)c2C)c1	–	–	–	–	–	–
Fc1ccc(-c2nc3c4ccccc4ccn3c2Cc2ccsc2)cc1	–	·	56.6	·	–	–
COc1ccccc1C(=O)Nc1nc2ccccc2s1	–	–	79	–	–	101
CCCNC(=O)C1(C)CCN(Cc2ccc(OC)c3ccccc23)C1 (stereo not given)	–	·	–	·	·	–
COCCn1c(SCC(=O)Nc2ccccc2OC)nc2c([nH]c3ccccc32)c1=O	–	–	92	–	–	–
COc1ccc(-c2cn(CC[C@H]3CC[C@H](NS(=O)(=O)c4ccccc4C)[C@H](CO)O3)nn2)cc1	–	·	72.8[16.7 µM]	·	–	–
CC(C)c1cn(CC[C@@H]2CC[C@H](NS(=O)(=O)Cc3ccccc3)[C@H](CO)O2)nn1	–	·	–	·	–	–
COc1cccc(S(=O)(=O)N(C)C[C@H]2OCc3ccccc3-c3c(n(C)c4ccccc34)C(=O)N([C@@H](C)CO)C[C@H]2C)c1	–	·	–	·	–	86
CC(C)CCC(O)(c1ccccc1)C(CN1CCOCC1)c1ccccc1 (stereo not given)	–	–	–	–	–	–
